Activity calls are given as the source filed them. No cut-off for these calls is given here.
What was measured:
[1] = test system: HeLa; experiment: Inhibition of autophagy in human HeLa cells assessed as induction of LC3-I protein accumulation at 4 uM incubated for 24 hrs by immunoblotting method; type: functional, cell-based
Method in brief: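 HeLa cells were grown in DMEM with 10% FBS to about 50% confluency, then given 4 µM compound or DMSO for 24 h. Cold-PBS wash, lysis in TBS pH 7.6 with 1% Triton-X, 0.2% SDS and protease/phosphatase inhibitors. Lysates were protein-normalized and immunoblotted for LC3-I/LC3-II, with actin as loading control.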

[2] = target: T1, Serine/threonine-protein kinase ULK1 (Homo sapiens, UniProt O75385); experiment: Inhibition of SUMO-tagged ULK1 (unknown origin) kinase domain expressed in KRX cells using [32P]-gamma-ATP and myelin basic protein substrate incubated for 7 mins; type: cell-based
T1 sequence (O75385 whole entry): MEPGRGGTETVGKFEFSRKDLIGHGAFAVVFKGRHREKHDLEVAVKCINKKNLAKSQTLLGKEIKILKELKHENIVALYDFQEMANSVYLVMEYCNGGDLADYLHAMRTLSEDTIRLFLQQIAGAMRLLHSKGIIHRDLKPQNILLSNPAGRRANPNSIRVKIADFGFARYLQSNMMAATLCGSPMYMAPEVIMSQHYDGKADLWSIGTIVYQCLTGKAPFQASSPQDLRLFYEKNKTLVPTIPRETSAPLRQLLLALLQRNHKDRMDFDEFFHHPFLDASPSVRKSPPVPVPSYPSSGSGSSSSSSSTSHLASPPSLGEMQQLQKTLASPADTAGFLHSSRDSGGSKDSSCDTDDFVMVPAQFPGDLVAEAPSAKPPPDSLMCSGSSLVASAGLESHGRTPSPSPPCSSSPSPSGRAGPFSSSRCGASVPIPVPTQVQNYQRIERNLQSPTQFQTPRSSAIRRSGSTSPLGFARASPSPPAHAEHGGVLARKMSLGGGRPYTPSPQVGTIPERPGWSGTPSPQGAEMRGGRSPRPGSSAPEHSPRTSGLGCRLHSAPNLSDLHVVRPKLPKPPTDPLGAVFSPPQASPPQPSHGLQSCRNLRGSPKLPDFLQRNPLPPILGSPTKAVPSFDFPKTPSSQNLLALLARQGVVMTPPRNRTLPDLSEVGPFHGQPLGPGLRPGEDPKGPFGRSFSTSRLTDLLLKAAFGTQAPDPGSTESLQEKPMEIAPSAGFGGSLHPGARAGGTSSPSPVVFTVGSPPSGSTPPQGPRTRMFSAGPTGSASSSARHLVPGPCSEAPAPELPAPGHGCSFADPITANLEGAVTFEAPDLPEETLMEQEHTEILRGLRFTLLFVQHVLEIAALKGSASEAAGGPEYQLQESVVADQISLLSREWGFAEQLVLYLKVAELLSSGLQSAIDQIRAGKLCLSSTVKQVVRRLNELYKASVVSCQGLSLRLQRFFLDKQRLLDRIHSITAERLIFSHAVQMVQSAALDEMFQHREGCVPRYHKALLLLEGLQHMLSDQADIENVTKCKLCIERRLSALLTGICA
Method in brief: (§1)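 Enzyme at 5 nM with 50 µM cold ATP, 0.05 µCi/µl 32P-γ-ATP and 20 µM myelin basic protein as substrate. Reactions were spotted onto nitrocellulose, washed three times in 1% phosphoric acid, dried and imaged by phosphorimager. IC50 from curve fitting; duplicate.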

[3] = target: T2, 3-phosphoinositide-dependent protein kinase 1 (Homo sapiens, UniProt O15530); experiment: Inhibition of recombinant PDK1 (unknown origin) using PDK1tide substrate incubated for 7 mins
T2 sequence (O15530 whole entry): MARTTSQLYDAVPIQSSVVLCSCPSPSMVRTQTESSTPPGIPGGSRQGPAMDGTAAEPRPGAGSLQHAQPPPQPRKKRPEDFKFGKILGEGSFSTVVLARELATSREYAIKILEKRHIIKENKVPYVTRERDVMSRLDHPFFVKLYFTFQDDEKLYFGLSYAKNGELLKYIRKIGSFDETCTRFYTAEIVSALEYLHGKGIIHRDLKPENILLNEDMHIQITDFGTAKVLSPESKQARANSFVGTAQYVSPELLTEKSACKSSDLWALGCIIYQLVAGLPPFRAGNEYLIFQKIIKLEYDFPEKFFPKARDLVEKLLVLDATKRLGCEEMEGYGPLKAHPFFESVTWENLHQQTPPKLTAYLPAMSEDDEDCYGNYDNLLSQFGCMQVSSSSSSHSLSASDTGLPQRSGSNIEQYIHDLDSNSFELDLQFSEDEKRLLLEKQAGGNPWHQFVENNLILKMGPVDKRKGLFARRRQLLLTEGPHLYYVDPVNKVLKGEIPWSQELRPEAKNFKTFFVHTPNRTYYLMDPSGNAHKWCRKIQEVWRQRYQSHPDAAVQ
Method in brief: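 Recombinant PDK1 at 5 nM with 50 µM synthetic PDK1tide in 50 mM HEPES pH 7.5, 10 mM MgCl2, 1 mg/ml BSA, 0.02% Triton-X and 50 µM DTT. Stopped after 7 min by spotting onto nitrocellulose, washed three times in 1% phosphoric acid and phosphorimaged. IC50 from curve fitting; duplicate.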

[4] = target: T3, Serine/threonine-protein kinase ULK2 (Homo sapiens, UniProt Q8IYT8); experiment: Inhibition of SUMO-tagged ULK2 (unknown origin) kinase domain expressed in KRX cells using [32P]-gamma-ATP and myelin basic protein substrate incubated for 7 mins; type: single protein; method in brief: as §1
T3 sequence (Q8IYT8 whole entry): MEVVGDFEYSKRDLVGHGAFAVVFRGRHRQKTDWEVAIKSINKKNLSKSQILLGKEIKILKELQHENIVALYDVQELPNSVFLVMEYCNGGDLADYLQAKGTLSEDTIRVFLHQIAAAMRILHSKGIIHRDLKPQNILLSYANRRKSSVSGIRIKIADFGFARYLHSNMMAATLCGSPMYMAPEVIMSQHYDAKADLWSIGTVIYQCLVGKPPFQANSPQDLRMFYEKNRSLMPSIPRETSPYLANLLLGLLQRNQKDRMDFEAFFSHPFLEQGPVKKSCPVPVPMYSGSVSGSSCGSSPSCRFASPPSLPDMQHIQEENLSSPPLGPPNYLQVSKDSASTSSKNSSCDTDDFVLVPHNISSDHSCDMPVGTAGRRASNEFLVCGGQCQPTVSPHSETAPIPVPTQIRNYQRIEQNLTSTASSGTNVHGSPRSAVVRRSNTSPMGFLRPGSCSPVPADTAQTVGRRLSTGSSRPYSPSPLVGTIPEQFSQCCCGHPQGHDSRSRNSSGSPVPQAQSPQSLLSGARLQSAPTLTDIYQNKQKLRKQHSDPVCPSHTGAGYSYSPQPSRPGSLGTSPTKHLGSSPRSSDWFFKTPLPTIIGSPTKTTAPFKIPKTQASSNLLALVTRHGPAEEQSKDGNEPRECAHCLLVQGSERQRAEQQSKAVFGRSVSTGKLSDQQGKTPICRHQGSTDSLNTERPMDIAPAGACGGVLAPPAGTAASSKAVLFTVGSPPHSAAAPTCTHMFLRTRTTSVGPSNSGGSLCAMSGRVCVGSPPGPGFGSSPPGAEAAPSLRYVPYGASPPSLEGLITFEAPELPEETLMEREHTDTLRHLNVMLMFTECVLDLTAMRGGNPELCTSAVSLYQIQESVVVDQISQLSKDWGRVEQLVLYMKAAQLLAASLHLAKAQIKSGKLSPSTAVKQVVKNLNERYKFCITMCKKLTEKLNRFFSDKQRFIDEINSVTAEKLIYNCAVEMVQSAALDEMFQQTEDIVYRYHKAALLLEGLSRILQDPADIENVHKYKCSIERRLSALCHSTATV

Compound | Activity [1] | IC50 [2] | IC50 [3] | IC50 [4]
O=C(NCCCNc1nc(Nc2cccc(NC(=O)N3CCCC3)c2)ncc1I)c1cccs1 [BX-795] | Active | 87 nM | 65 nM | 310 nM
O=C(NCCCNc1nc(Nc2cccc(CN3CCOCC3)c2)ncc1C1CC1)C1CCC1 | Active | – | 421 nM | –
O=C(NCCCNc1nc(Nc2cccc(NC(=O)N3CCCC3)c2)ncc1I)C1CC1 | Active | 67 nM | 56 nM | 200 nM

From ChEMBL document CHEMBL3603808, “Discovery and structure of a new inhibitor scaffold of the autophagy initiating kinase ULK1” (Bioorg Med Chem, 2015)
